How the values were obtained:
daf-9(dh6) worms = experiment: daf-9; format: in vivo, C. elegans; conditions: 27 °C; for daf-9(dh6) dauer rescue activity (in vivo), in words: 0.1 nM – 500 nM tested
How it was run: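 Test compound in ethanol (0.1–500 nM final, calculated over the agar volume) or ethanol alone was mixed with concentrated E. coli OP50 and plated on cholesterol-free NGM agar. About 100 daf-9(dh6) eggs from a 4–8 h egg lay were added per plate and scored for dauer arrest versus development after 60 h at 27 °C. A reference dafachronic acid at 100 nM was the positive control. Two replicates, mean ±SD.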

DAF-12 [1] = biological target: T1, DAF-12 (Caenorhabditis elegans, UniProt G5EFF5); experiment: Alphascreen assay for ligand-dependent recruitment of SRC1-4 peptide by DAF-12; format: biochemical, C. elegans; conditions: read-out: EC50, recruitment of SRC1-4 peptide by DAF-12
T1 sequence (G5EFF5 1-753): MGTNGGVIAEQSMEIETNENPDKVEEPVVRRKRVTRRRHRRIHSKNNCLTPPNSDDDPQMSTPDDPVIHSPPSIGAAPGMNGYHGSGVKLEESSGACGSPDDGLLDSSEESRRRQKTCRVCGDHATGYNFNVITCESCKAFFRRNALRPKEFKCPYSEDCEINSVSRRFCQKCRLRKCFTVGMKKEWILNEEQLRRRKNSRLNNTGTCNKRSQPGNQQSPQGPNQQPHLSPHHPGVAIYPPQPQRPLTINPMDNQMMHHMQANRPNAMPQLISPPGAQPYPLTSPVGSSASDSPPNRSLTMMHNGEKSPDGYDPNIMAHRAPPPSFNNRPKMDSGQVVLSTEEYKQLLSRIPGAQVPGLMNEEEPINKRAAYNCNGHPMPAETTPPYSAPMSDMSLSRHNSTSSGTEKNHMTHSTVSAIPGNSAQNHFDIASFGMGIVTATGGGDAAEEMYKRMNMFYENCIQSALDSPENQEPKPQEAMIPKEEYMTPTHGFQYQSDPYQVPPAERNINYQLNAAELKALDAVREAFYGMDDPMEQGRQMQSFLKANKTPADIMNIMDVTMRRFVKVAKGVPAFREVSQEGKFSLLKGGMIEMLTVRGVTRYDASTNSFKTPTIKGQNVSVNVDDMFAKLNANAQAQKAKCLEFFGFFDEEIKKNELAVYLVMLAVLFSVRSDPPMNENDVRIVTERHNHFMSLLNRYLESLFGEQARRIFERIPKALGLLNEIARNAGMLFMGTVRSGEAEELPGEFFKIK
How it was run: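 Test compound binding to DAF-12 was measured by AlphaScreen as ligand-dependent recruitment of the SRC1-4 peptide, which carries the SRC-1 NR-box motif. Signal was expressed as fold activation over an ethanol control and reported as mean ±SEM.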

DAF-12 [2] = biological target: T1, DAF-12; experiment: Luciferase assay for DAF-12 transcriptional activation in HEK-293T cells; format: cell-based, C. elegans; conditions: 1 nM – 3125 nM tested
How it was run: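 HEK-293T cells were calcium-phosphate co-transfected with full-length DAF-12, a mir84p-luciferase reporter, GFP and β-galactosidase vectors. Ethanol solutions of test compound (1–3125 nM), or ethanol alone, were added 8 h post-transfection. Luciferase and β-galactosidase activities were read 16 h after addition. A reference dafachronic acid at 100 nM was the positive control. Triplicates, mean ±SD.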

[3] = system: glp-1;daf-36 double mutant worms; experiment: Lifespan of germline-deficient glp-1; format: in vivo, C. elegans; conditions: 100 nM, glp-1;daf-36 worms

| EC50 (DAF-12 [1]) [µM] | DAF-12 activation in luciferase assay (in vitro), in words (DAF-12 [2]) | EC50 (daf-9(dh6) worms; read-out: EC50, daf-9(dh6) dauer rescue, plate based assay, synthetic compound) [µM] | Compound | daf-9(dh6) dauer rescue activity (in vivo), in words (daf-9(dh6) worms) | Restoration of glp-1-dependent lifespan extension [3] |
| --- | --- | --- | --- | --- | --- |
| 0.2 | active |  | C[C@H](CCC[C@H](C)C(=O)O)[C@H]1CC[C@H]2C3=CCC4C[C@H](O)CC[C@]4(C)[C@H]3CC[C@]12C (stereo partly drawn) [3α-OH-Δ^7-DA, (25S)-3α-hydroxy cholest-7-enoic acid] | active |  |
|  | active |  | C[C@H](CCC[C@H](C)C(=O)O)[C@H]1CC[C@H]2[C@@H]3CCC4CC(=O)CC[C@]4(C)[C@H]3CC[C@]12C (stereo partly drawn) [Δ^0-DA, (25S)-3-keto-cholestanoic acid] | active |  |
| 0.015 |  | 0.002 | CC(CCC[C@@H](C)[C@H]1CC[C@H]2C3=CCC4CC(=O)C=C[C@]4(C)[C@H]3CC[C@]12C)C(=O)O (some centres unmarked) [Δ^1,7-DA, 3-oxocholesta-1,7-dienoic acid] |  | fully restore glp-1-dependent lifespan extension |
| 0.008 |  |  | C[C@H](CCC[C@H](C)C(=O)O)[C@H]1CC[C@H]2C3=CC[C@H]4CC(=O)CC[C@]4(C)[C@H]3CC[C@]12C [Δ^7-DA, Δ^7-dafachronic acid, reference compound] |  | fully restore glp-1-dependent lifespan extension |

| Compound | EC50 (DAF-12 [1]) [µM] | DAF-12 activation in luciferase assay (in vitro), in words (DAF-12 [2]) | EC50 (daf-9(dh6) worms; read-out: EC50, daf-9(dh6) dauer rescue, plate based assay, synthetic compound) [µM] | daf-9(dh6) dauer rescue activity (in vivo), in words (daf-9(dh6) worms) | Restoration of glp-1-dependent lifespan extension [3] |
| --- | --- | --- | --- | --- | --- |
| CC(CCCC(C)C1CCC2C3=CCC4CC(O)CCC4(C)C3CCC21C)C(=O)O (stereo not drawn) [3β-OH-Δ^7-DA] |  | did not activate DAF-12 in mammalian cells at any tested concentration |  |  |  |

— publication PMC3924769 (Cell metabolism, 2014)
